Compound activity (PubChem BioAssay)
Rows were chosen to be rich in hits. Some 3.1% of all compounds tested hit in one or more screens of this group.
PGC1a acetyl inh: PGC1a acetylation modulation, inhibitor mode. U2OS PGC1a acetylation, AlphaScreen anti-acetyl-lysine; with virally co-expressed GCN5 acetyltransferase. inhibition, % at 15.6 µM. 350,000 compounds, 0.17% hits. AID 651687;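 active = every replicate shows inhibition of at least 40%; inconclusive = mean inhibition at least 40% but some replicate below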;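 also: 0% = neutral control wells and 100% = positive control wells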
Env fusion inh: inhibitors of HIV Env-mediated cell fusion | 360,000 compounds, 1.1% hits | HeLa-JRFL Env/CEM21 cell fusion, luciferase | inhibition, % at 12.3 µM | AID 651610;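 active = mean replicate inhibition score of at least 50 and every replicate individually at or above 50; inconclusive = only one of the two criteria met; inactive = mean below 50 and not all replicates reaching 50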;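 also: 0% = plate neutral controls and 100% = maraviroc near 300 nM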
FN deposition inh: fibronectin deposition inhibition. inhibition, % at 12.6 µM. 350,000 compounds, 0.086% hits. AH1F fibroblasts, Alexa488-fibronectin deposition fluorescence, overnight;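 active = mean inhibition across replicates of 30% or more, regardless of how many single replicates reach that level; inconclusive = mean under 30% yet at least half of replicates reach 30%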;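 also: positive control wells lacked labelled fibronectin entirely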
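Assay system: AH1F fibroblasts / Quantity: 10000 cells per well / Medium: DMEM plus 2% serum, read in PBS / Reagent: labelled fibronectin 24 nM / Dosing: single dose, pinned / Times: 1 h cell attachment, overnight exposure to compound and label / Signal: fluorescence, ex 485 nm, em 525 nm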
PAX8 inh HTS: PAX8 transcriptional activity inhibition; 360,000 compounds, 1.2% hits; RMG-I TPO-luciferase reporter, SteadyGlo, 24 h; inhibition, % at 12.6 µM; AID 652154;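 active = mean replicate inhibition at least 60% with every replicate also reaching 60%; inconclusive = only one of the two criteria is met; inactive = mean below 60% and not all replicates reaching 60%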;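 also: luciferase light reporting Pax8 driven TPO promoter activity; plate controls were median of neutral control wells for no effect and mitoxantrone controls for full effect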
EWS-Fli inh: EWS/Fli transcriptional activity inhibition | A673 NR0B1-luciferase reporter, viability-normalised | inhibition, % at 12.6 µM | 350,000 compounds, 0.67% hits | AID 651661;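 active = mean inhibition of at least 50% after viability correction, with every replicate also passing that limit; inconclusive = mean reaches 50% but only one of two replicates passes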;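 also: firefly luciferase signal divided by Alamar Blue viability fluorescence both relative to DMSO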
FGF22 binding: FGF22 (human) thermal shift binding | activity (Tm shift, normalised), % at 9.99 µM | Q9HCT0 | 340,000 compounds, 1.5% hits | recombinant FGF22 thermal shift, SYPRO orange fluorescence; percent of sucrose octasulfate shift, DMSO zero;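 active = mean Tm shift, scaled 0 neutral to 100 positive control, at about 1.3% or above, every replicate too, limit read from the data; inconclusive = no clear call, values can overlap the other calls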
Target sequence (Q9HCT0 whole entry, looked up): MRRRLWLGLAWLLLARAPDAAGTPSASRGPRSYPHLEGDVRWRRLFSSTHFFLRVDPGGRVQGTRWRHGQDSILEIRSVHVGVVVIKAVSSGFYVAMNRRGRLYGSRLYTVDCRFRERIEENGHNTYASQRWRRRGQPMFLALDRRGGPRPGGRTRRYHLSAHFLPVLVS
Starred values were filed as active, the others as inactive; ? = inconclusive; . = no result shown; [ ] = another dose, or the depositor's remark.

SMILES	PGC1a acetyl inh	Env fusion inh	FN deposition inh	PAX8 inh HTS	EWS-Fli inh	FGF22 binding
O=C(O)C[C@@H]1CC[C@@H]2[C@H](COC[C@H](O)CN2S(=O)(=O)c2ccc(F)cc2)O1	-0.2	.	11.0	.	.	0.2
CCN(CC)c1ccc2c(cc1=O)[C@@H](NC)CCc1cc(OC)c(OC)c(OC)c1-2	.	-253.3	-28.1	98.1*	60.0*	0.0
O=C(C[C@@H]1C[C@@H]2c3cc(NC(=O)NC4CCCC4)ccc3O[C@@H]2[C@@H](CO)O1)NCc1ccc(Oc2ccccc2)cc1	-1.8	-8.8[16.7 µM]	-6.9	8.3	8.0	-0.2
CC(=O)N(C)C[C@@H]1Oc2cc(C3=CCCCC3)ccc2S(=O)(=O)N([C@@H](C)CO)C[C@@H]1C	-1.3	13.2[16.7 µM]	.	.	-11.0	.
CC1Cc2ccccc2N1S(=O)(=O)c1cnc(Cl)c(Cl)c1 (stereo unspecified)	-14.3	0.2	9.4	29.8	17.2	0.3
O=C(NCc1ccccc1)C1Cc2c(-c3cccc(F)c3)ccnc2O1 (stereo unspecified)	-19.9	-91.4	-0.5	54.7	67.2*	-0.3
Cc1noc(C)c1S(=O)(=O)N(C)C[C@H]1Oc2ccc(NC(=O)C3CCCCC3)cc2CC(=O)N([C@H](C)CO)C[C@@H]1C	5.3	-12.4[16.7 µM]	.	.	-0.9	-0.1
O=C(Nc1ccc(F)cc1)N[C@H]1CC[C@H](CCNC(=O)c2cc(Cl)cc(Cl)c2)O[C@H]1CO	-1.9	6.9[16.7 µM]	.	86.9*	1.7	-0.1
Cc1ccc(C(=O)CSC2=C(C#N)C(c3ccco3)C3=C(CCCC3=O)N2)cc1 (stereo unspecified)	-19.3	-180.5	0.4	3.6	.	.
Cc1cc(NCCN2CCOCC2)c2ccc3ccccc3c2n1	.	-64.0	12.3	-59.2	-34.2	43.1*
COc1ccc(C(=O)CCN2CCN(c3ccccc3OC)CC2)cc1	4.6	-21.8	-8.6	83.2*	-4.2	0.2
C[C@@H]1CN([C@@H](C)CO)C(=O)Cc2cc(N(C)C)ccc2O[C@H]1CN(C)Cc1ccc(C(=O)O)cc1	20.2	-1.9[16.7 µM]	-11.8	-3.2	3.9	-0.3
N#Cc1c2ccc([N+](=O)[O-])cc2[n+]([O-])n1-c1ccccc1	9.4	.	.	67.9*	62.1*	-0.1
COC(=O)C(NC(=O)c1ccccc1)c1ccccc1 (stereo unspecified)	6.7	-47.7	.	.	.	.
O=C(CCc1ccc(S(=O)(=O)N2CCOCC2)cc1)Nc1nc(COc2ccccc2)cs1	5.8	79.7*	-1.4	.	.	.
Cc1ccc(NC(=S)Nc2ccc(OC(F)F)c(Cl)c2)cc1F	.	-47.9	9.9	-25.0	-17.3	42.9*
CC(C)(C)c1cc(CCC(=O)Nc2ccncc2)cc(C(C)(C)C)c1O	1.6	0.4	1.5	-8.4	.	18.4*
Cc1ccc(S(=O)(=O)N(C)C[C@@H]2Oc3c(NS(=O)(=O)c4ccc(Cl)cc4)cccc3C(=O)N([C@H](C)CO)C[C@@H]2C)cc1	6.4	-18.9[16.7 µM]	.	7.0	2.6	-0.1
O=C(Nc1ccc2c(c1)OCCO2)c1cc(-c2ccccn2)nc2ccc(Br)cc12	-5.9	13.9	-1.8	-4.2	8.0	43.6*
COc1cccc(S(=O)(=O)N(C)C[C@H]2Oc3cc(C4=CCCC4)ccc3S(=O)(=O)N([C@H](C)CO)C[C@H]2C)c1	-13.2	94.6*[16.7 µM]	-6.4	21.7	3.2	-0.3
CC(C)(C)c1ccc(OCC(=O)NCC(c2cccs2)N2CCOCC2)cc1 (stereo unspecified)	.	62.3*	-1.3	.	1.7	41.2
COc1ccccc1CNC(=O)C[C@H]1C[C@@H]2c3cc(NS(=O)(=O)c4ccc(F)cc4)ccc3O[C@@H]2[C@@H](CO)O1	-3.1	55.0*[16.7 µM]	.	-2.5	13.6	0.0
O=C(c1ccc2c(c1)OCO2)N(CC1CCCO1)C1(C(=O)NC2CCCCC2)CCCCC1 (stereo unspecified)	0.4	135.0*	-10.9	-4.1	.	.
COc1ccc(N=C2S/C(=C\c3ccc(Cl)c([N+](=O)[O-])c3)C(=O)N2CCN(C)C)cc1	-27.6	0.5	-2.6	6.1	64.2*	-0.6
COc1ccc(NC(=O)N(C)C[C@@H]2Oc3ccc(NC(=O)CCN4CCOCC4)cc3CC(=O)N([C@H](C)CO)C[C@@H]2C)cc1	4.1	.	.	-21.7	-0.6	.
SMILES	PGC1a acetyl inh	Env fusion inh	FN deposition inh	PAX8 inh HTS	EWS-Fli inh	FGF22 binding
CO[C@H](CN(C)S(=O)(=O)c1cccc(Cl)c1)[C@@H](C)CN([C@@H](C)CO)S(=O)(=O)c1cccc(Cl)c1	-15.3	.	4.0	.	20.4	0.0
OCCNCCSc1ccc(Cl)cc1	.	-5.1	5.7	4.8	0.6	42.9*
COCC(=O)Nc1ccc2c(c1)C(=O)N(C)C[C@H](OC)[C@H](C)CN(Cc1cccnc1)[C@H](C)CO2	0.7	.	15.1	1.5	-6.2	-0.1
CCCNC(=O)N[C@H]1C=C[C@@H](CC(=O)NC2CCC2)O[C@@H]1CO	23.1	8.5[16.7 µM]	-8.4	-1.4	-1.8	-0.1
C[C@@]12C(=O)N(Cc3ccc(F)cc3)CC(=O)N1[C@H]1c3cc(Cl)ccc3OC[C@@H]1[C@@H]2c1ccccc1	.	77.3*	4.6	-1.5	7.6	0.0
C[C@@H]1CN([C@H](C)CO)C(=O)c2cc(NC(=O)c3ccncc3)ccc2O[C@@H](C)CCCCO[C@H]1CN(C)S(=O)(=O)c1cn(C)cn1	-4.6	6.4[16.7 µM]	.	-1.7	-2.3	-0.3
C[C@H](CO)N1C[C@H](C)[C@H](CN(C)Cc2ccncc2)Oc2c(NS(=O)(=O)c3ccc(Cl)cc3)cccc2C1=O	2.8	.	.	7.2	6.9	-0.1
COc1ccccc1CNC(=O)C[C@@H]1C[C@@H]2c3cc(NS(=O)(=O)c4ccc(F)cc4)ccc3O[C@@H]2[C@@H](CO)O1	4.5	22.1[16.7 µM]	.	10.4	0.0	-0.4
Cn1cccc1CC(=O)NNC(=O)Nc1cccc(Cl)c1	.	-1.0	3.6	-2.0	-13.4	0.0
COc1ccc(C(=O)N2C[C@@H]3[C@H](c4ccccc42)[C@@H](CO)N3C(=O)c2ccc(F)cc2)cc1	-0.7	.	.	11.8	1.6	.
COc1ccccc1C#Cc1ccc([C@H]2[C@@H](CO)N(C(=O)C3CCCCC3)[C@H]2C#N)cc1	-4.5	-1.7[16.7 µM]	-1.4	90.3*	17.8	0.0
C[C@H]1CN([C@@H](C)CO)S(=O)(=O)c2ccc(C3=CCCC3)cc2O[C@@H]1CN(C)Cc1cccc(C(=O)O)c1	2.4	2.7[16.7 µM]	.	20.9	-3.3	-0.2
COc1ccccc1/C=C/C(=O)Oc1cccc2cccnc12	-6.0	10.1	0.2	9.3	6.1	43.0*
CC(C)CC#Cc1ccc2c(c1)O[C@H](CN(C)Cc1ccc(F)cc1)[C@H](C)CN([C@H](C)CO)S2(=O)=O	34.6	19.3[16.7 µM]	.	76.3*	35.6	-0.3
Cc1cccc(C(=O)Nc2ccc(O)c3c(=O)cc(-c4ccccc4Cl)oc23)c1	.	.	-1.2	5.3	-20.2	44.8*
Cc1nn(C)cc1-c1cc(C(=O)O)c2ccccc2n1	11.2	-0.5	3.2	32.0	4.7	0.1
Cc1cccc(C(=O)N[C@H](C(=O)Nc2nc3ccccc3[nH]2)C(C)C)c1	.	-221.8	-2.5	58.5	56.0*	0.4
OC[C@@H]1CC[C@@H]2O[C@H](CCc3ccc(C#CCc4ccccc4)cc3)[C@@H](n3cc(-c4ccccc4)nn3)C[C@@H]2O1	7.3	.	.	71.6*	20.2	0.0
O=C(C(Cc1ccccc1)N1C(=O)c2ccccc2C1=O)N1c2ccccc2CCc2ccccc21 (stereo unspecified)	-31.3	65.6*	-2.4	4.6	21.5	0.1
CNC[C@@H]1Oc2c(NC(=O)C3CCCCC3)cccc2C(=O)N([C@H](C)CO)C[C@@H]1C	-3.3	.	-1.4	.	-15.0	0.0
